Laboratory results taken from ChEMBL document CHEMBL1153485, “Synthesis and biological evaluation of novel 1-(4-methoxyphenethyl)-1H-benzimidazole-5-carboxylic acid derivatives and their precursors as antileukemic agents” (Bioorg Med Chem Lett, 2009).
Calls of active or inactive are those of the source. The calls are words filed in the database; no cut-off is given here.

Tests used:
Format in all cases: functional, cell-based
CCRF-CEM [1] = assay: Cytotoxicity against human CEM cells
Outline: (§1)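 K562 and CEM cells; IC50 values calculated from both trypan blue counting and MTT assays.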

K562 [2] = assay: Cytotoxicity against human K562 cells; outline: as §1
K562 [3] = assay: Induction of apoptosis in human K562 cells assessed as DNA strand breakage at 100 uM after 72 hrs using ethidium bromide staining by agarose gel electrophoresis
CCRF-CEM [4] = assay: Cytotoxicity against human CEM cells at 100 uM within 48 hrs by trypan blue exclusion assay
Outline: (§2)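 Leukemic cells treated with derivatives dissolved in DMSO at […]; DMSO-only cells at the amount used for the top concentration served as vehicle control. Viable cells counted by trypan blue at 24 h intervals until stationary phase.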

CCRF-CEM [5] = assay: Cytotoxicity against human CEM cells at 250 uM within 48 hrs by trypan blue exclusion assay; outline: as §2
K562 [6] = assay: Cytotoxicity against human K562 cells at 250 uM within 48 hrs by trypan blue exclusion assay; outline: as §2
K562 [7] = assay: Cytotoxicity against human K562 cells at 100 uM within 48 hrs by trypan blue exclusion assay; outline: as §2
K562 [8] = assay: Induction of cell cycle arrest at M phase in human K562 cells assessed as reduction in phosphorylated histone H3 level at 10 uM after 24 hrs by Western blot analysis
K562 [9] = assay: Induction of p21 activation in human K562 cells at 5 to 10 uM after 24 hrs by Western blot analysis
K562 [10] = assay: Induction of apoptosis in human K562 cells assessed as upregulation of BAD protein at 30 uM by SDS-PAGE; details: TDE = time-dependent effect
Outline: (§3)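 K562 cells treated with […] compound for 12 and 24 h; DMSO-treated cells grown 24 h as vehicle control. Lysates separated by SDS-PAGE, transferred to PVDF, probed with specific primary and secondary antibodies for BAD, BCL2 and PARP.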

K562 [11] = assay: Induction of cell cycle arrest at M phase in human K562 cells assessed as reduction in phosphorylated histone H3 level at 5 uM after 24 hrs by Western blot analysis
K562 [12] = assay: Cell cycle arrest in human K562 cells assessed as accumulation at G2/M phase at 1 to 10 uM after 8 to 48 hrs by FACS analysis
Outline: (§4)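 K562 cells treated with […] compound, analysed by FACS for cell cycle distribution; DMSO-treated cells as vehicle control.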

K562 [13] = assay: Cell cycle arrest in human K562 cells assessed as accumulation at S phase at 1 to 10 uM after 8 to 48 hrs by FACS analysis; outline: as §4
K562 [14] = assay: Induction of apoptosis in human K562 cells assessed as PARP cleavage at 30 uM after 12 hrs by SDS-PAGE; outline: as §3
K562 [15] = assay: Induction of cell cycle arrest in human K562 cells assessed as reduction in PCNA level at 5 to 10 uM after 24 hrs by Western blot analysis
K562 [16] = assay: Induction of cell cycle arrest at G2/M phase in human K562 cells assessed as down-regulation of cyclin B1 at 5 to 10 uM after 24 hrs by Western blot analysis
K562 [17] = assay: Induction of cell cycle arrest at S phase in human K562 cells assessed as down-regulation of CDK2 at 10 uM after 24 hrs by Western blot analysis
K562 [18] = assay: Induction of apoptosis in human K562 cells assessed as down-regulation of BCL2 protein at 30 uM after 12 hrs by SDS-PAGE; outline: as §3
K562 [19] = assay: Induction of apoptosis in human K562 cells assessed as DNA strand breakage at 10 uM after 72 hrs using ethidium bromide staining by agarose gel electrophoresis

Structure (SMILES)	IC50 (CCRF-CEM [1])	IC50 (K562 [2])	Activity (CCRF-CEM [4])	Activity (CCRF-CEM [5])	Activity (K562 [6])	Activity (K562 [7])	also measured
COC(=O)c1ccc2c(c1)nc(-c1cccc(Br)c1)n2CCc1ccc(OC)cc1	> 250 µM	> 250 µM	–	–	–	–	–
COc1ccc(CCn2c(-c3ccc(C(C)(C)C)cc3)nc3cc(C(=O)O)ccc32)cc1	42 µM	40 µM	–	–	–	–	Activity (K562 [3]): Active
COc1ccc(CCn2c(-c3ccccc3)nc3cc(C(=O)O)ccc32)cc1	> 250 µM	> 250 µM	–	–	–	–	–
COc1ccc(CCn2c(-c3c(F)cccc3F)nc3cc(C(=O)O)ccc32)cc1	85 µM	80 µM	–	–	–	–	–
COc1ccc(CCn2c(-c3ccc(N)cc3)nc3cc(C(=O)O)ccc32)cc1	> 250 µM	> 250 µM	–	–	–	–	–
COC(=O)c1ccc2c(c1)nc(-c1ccc(Cl)cc1Cl)n2CCc1ccc(OC)cc1	> 250 µM	> 250 µM	–	–	–	–	–
COC(=O)c1ccc2c(c1)nc(-c1ccc([N+](=O)[O-])cc1)n2CCc1ccc(OC)cc1	122 µM	120 µM	–	–	–	–	–
COc1ccc(CCn2c(-c3ccc(Cl)cc3Cl)nc3cc(C(=O)O)ccc32)cc1	102 µM	110 µM	Active	Active	Active	Active	–
COc1ccc(CCn2c(-c3ccc(F)c([N+](=O)[O-])c3)nc3cc(C(=O)O)ccc32)cc1	132 µM	135 µM	–	–	–	–	–
COC(=O)c1ccc2c(c1)nc(-c1ccccc1)n2CCc1ccc(OC)cc1	65 µM	64 µM	Active	Active	Active	Active	–
COC(=O)c1ccc2c(c1)nc(-c1ccc(F)c([N+](=O)[O-])c1)n2CCc1ccc(OC)cc1	4 µM	3 µM	Active	Active	Active	Active	Activity (K562 [8]): Active; Activity (K562 [9]): Active; Activity (K562 [10]): tde; Activity (K562 [11]): Active; Activity (K562 [12]): Active; Activity (K562 [13]): Active; Activity (K562 [14]): Active; Activity (K562 [15]): Active; Activity (K562 [16]): Active; Activity (K562 [17]): Active; Activity (K562 [18]): Active; Activity (K562 [19]): Active
COC(=O)c1ccc2c(c1)nc(-c1ccccc1F)n2CCc1ccc(OC)cc1	55 µM	56 µM	Active	Active	Active	Active	Activity (K562 [3]): Active
COc1ccc(CCn2c(-c3ccccc3F)nc3cc(C(=O)O)ccc32)cc1	244 µM	240 µM	–	–	–	–	–
COC(=O)c1ccc2c(c1)nc(-c1cccc(OC)c1)n2CCc1ccc(OC)cc1	138 µM	136 µM	Active	Active	Active	Active	–
COC(=O)c1ccc2c(c1)nc(-c1c(F)cccc1F)n2CCc1ccc(OC)cc1	85 µM	84 µM	Active	Active	Active	Active	–
COc1ccc(CCn2c(-c3cccc(Br)c3)nc3cc(C(=O)O)ccc32)cc1	120 µM	124 µM	Active	Active	Active	Active	–
COC(=O)c1ccc2c(c1)nc(-c1ccc(N)cc1)n2CCc1ccc(OC)cc1	175 µM	180 µM	–	–	–	–	–
COC(=O)c1ccc2c(c1)nc(-c1ccc(C(C)(C)C)cc1)n2CCc1ccc(OC)cc1	68 µM	70 µM	Active	Active	Active	Active	–
COc1ccc(CCn2c(-c3cccc(OC)c3)nc3cc(C(=O)O)ccc32)cc1	195 µM	200 µM	–	–	–	–	–
COC(=O)c1ccc2c(c1)nc(-c1ccc(F)c(N)c1)n2CCc1ccc(OC)cc1	75 µM	78 µM	–	–	–	–	–
COc1ccc(CCn2c(-c3ccc(F)c(N)c3)nc3cc(C(=O)O)ccc32)cc1	182 µM	180 µM	–	–	–	–	–
COc1ccc(CCn2c(-c3ccc([N+](=O)[O-])cc3)nc3cc(C(=O)O)ccc32)cc1	245 µM	250 µM	–	–	–	–	–
